A selection: hits, their analogues and other compounds. The true share with any hit is near 11%.
SF-1 act = activators of human nuclear receptor SF-1. AID 522. activation, % at 10 µM. CHO-K1 Gal4-SF-1 LBD luciferase reporter; % increase over DMSO SF-1-specific signal. actives 1.9% (n = 65,000);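 active = activation above the mean activation of all tested compounds plus 3 SD, cut at about 50% in these data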
Target sequence (Q13285 whole entry, looked up, the tested form may be a part): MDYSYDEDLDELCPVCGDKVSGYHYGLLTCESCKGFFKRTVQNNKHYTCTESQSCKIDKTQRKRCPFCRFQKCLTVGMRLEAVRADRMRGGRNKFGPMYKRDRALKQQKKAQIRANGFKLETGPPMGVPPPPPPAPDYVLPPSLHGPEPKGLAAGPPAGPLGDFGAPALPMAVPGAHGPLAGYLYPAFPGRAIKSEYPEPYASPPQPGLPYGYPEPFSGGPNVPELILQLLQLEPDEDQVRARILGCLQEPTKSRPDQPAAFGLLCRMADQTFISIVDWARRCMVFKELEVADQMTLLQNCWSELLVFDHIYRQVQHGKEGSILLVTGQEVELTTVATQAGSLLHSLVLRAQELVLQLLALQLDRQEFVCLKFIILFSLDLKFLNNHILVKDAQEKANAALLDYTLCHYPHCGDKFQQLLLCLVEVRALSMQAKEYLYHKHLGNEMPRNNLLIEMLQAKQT
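System: CHO-K1 cells with Gal4–hSF-1 LBD chimera plus Gal4-driven luciferase; quantity: 4,000 CHO-K1 cells per well; compound: one dose, 10 µM compound, 1% DMSO; times: 20 h compound treatment, 37 °C; measured by: SteadyLite luciferase luminescence; read-out: percent activation versus DMSO; benchmarks: DMSO and mock-transfected background; replicates: one test per compound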
M1 antagonist = blocks the rat M1 muscarinic receptor response to acetylcholine. P08482. CHO-M1 cells, Fluo-4 calcium, ACh EC80 antagonist mode; hits give low values. B-score at 10 µM. actives 3.4% (n = 64,000);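 active = calcium fluorescence response, raw or row-and-column corrected B-score, differing from the plate sample mean either way at a set confidence level, mostly lower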
mHtt clearance = mutant huntingtin protein clearance | HeLa Exon1htt(103Q)mCFP, aggregate imaging; zero = plate's median compound well | inhibition, % at 1.5 µM | actives 0.42% (n = 47,000);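 active = inhibition of aggregate fluorescence above about 70%, also judged a hit by eye on the cell image, limit read from the data, passing the limit was not always enough; inconclusive = no rule stated for this call; inactive = not judged a hit on image review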;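 note: cells exposed to compound for three days before fixation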
M1 agonist = activates the M1 muscarinic receptor | actives 3% (n = 64,000) | B-score at 10 µM | CHO-M1 cells, Fluo-4 calcium fluorescence, agonist mode; hits give high values;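 active = fluorescence rise, raw or as B-score row- and column-corrected plate score, outside the 99.7% band of its plate's samples, either direction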
D1 allo mod = D1 dopamine receptor (human) allosteric modulation. P21728. HEK293 D1, CRE-luciferase, dopamine EC30 potentiation; actives deviate in either direction. B-score at 10 µM. actives 5.9% (n = 58,000). AID 641;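 active = luminescence count or its row- and column-corrected plate score outside the 99.7% band of the plate's sample wells, on either side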
RORA act = activators of human nuclear receptor RORA | P35398 | CHO-K1 Gal4-RORA LBD luciferase reporter, luminescence; percent increase over mock-subtracted basal signal | activation, % at 10 µM | actives 1.5% (n = 65,000) | AID 560;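 active = activation above the mean of all tested compounds plus 3 SD, cut at about 49% in these data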;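 note: 0% = DMSO-treated RORA cells and 100% = added signal equal to DMSO minus mock-transfected cells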
Numbers without * were called inactive; i = inactive; ? = inconclusive; . = no result given.

SMILES | SF-1 act | M1 antagonist | mHtt clearance | M1 agonist | D1 allo mod | RORA act
COc1ccc2[nH]c3nc(SC(C)C)nnc3c2c1 | -63 | -0.88 | . | -0.86 | -4* | -14
CC(C)c1ccc(-c2nnn(CCC(=O)O)n2)cc1 | -1 | -0.096 | . | -0.29 | -3.6* | -11
CCOC(=O)C1CCCN(C(=O)c2cc3ncc(Br)cn3n2)C1 (configuration not stated) | 6 | . | -8 | 0.26 | -0.42 | 3
CCS(=O)(=O)Nc1ccc(C(=O)c2ccccc2)cc1 | . | . | 44 | . | . | .
Cc1nc(CS(=O)c2ccc(Cl)cc2)cc(NCc2ccc(Cl)cc2Cl)n1 (configuration not stated) | . | . | -30 | . | . | .
CCCCNC(=O)c1nnn(-c2ccccc2)c1N | 67* | -0.19 | . | -0.0097 | 0.33 | 24
Cc1ccc(N2C(=O)CC3(CC4C=CC3C4)C2=O)cc1 (configuration not stated) | 3 | 0.54 | -50 | 0.088 | 0.77 | 5
Cn1c(-c2ccc(Br)o2)nc2ccccc21 | 76* | 0.17 | -50 | 1.7 | -1.4 | 73*
Cc1cc(N2CCCCCC2)nc(-c2ccccc2O)n1 | 6 | 0.19 | -49 | 0.21 | 2 | 6
Oc1cccc(-c2nc3ccccc3s2)c1 | 27 | 0.7 | 61 | 0.077 | -8.7* | -22
Cc1cccc(S(=O)(=O)c2c(N)n(Cc3ccco3)c3nc4ccccc4nc23)c1 | -15 | 1.1 | . | 0.038 | -0.3 | -20
COc1ccc(NC(=O)C=C(C)C)cc1Cl | 48 | 0.26 | -49 | -0.44 | -3.8* | 39
NC(=O)C1CCN(CCCNC2CC(=O)N(Cc3ccc(N4CCCC4=O)cc3)C2=O)CC1 (configuration not stated) | -9 | 0.075 | -33 | 4.2* | -0.42 | 8
COCCCn1c(SCC(=O)Nc2nnc(C)s2)nnc1-c1ccoc1C | 3 | -0.2 | 78* | 0.27 | -0.4 | 6
O=C1Nc2ccccc2C1=Nc1ccc(-c2nnc3n2CCCCC3)cc1 | 2 | -0.25 | . | 0.26 | -0.34 | 15
COc1ccc(-c2nnc(N)s2)cc1 | 7 | -0.0056 | 35 | -0.37 | -0.88 | 50*
CCC(C)(C)NC(=O)C(c1cccnc1)N(CCOC)C(=O)Cn1nnc2ccccc21 (configuration not stated) | 3 | 0.59 | . | -0.25 | -0.78 | -33
CCOC(=O)N1CCC(NC(=O)c2cc3c(-c4ccccc4F)nn(C)c3s2)CC1 | 4 | 0.59 | 59 | 0.18 | 0.11 | -1
CSc1nsc(SCCN2C(=O)c3ccccc3C2=O)n1 | 6 | 2.3* | . | 1.2 | 0.091 | -26
O=C(NCCO)c1cc2ccccc2c(=O)s1 | -8 | -0.0047 | -5 | -0.2 | -0.036 | -4
CC(C)(C)C1CCc2onc(C(=O)NC3CCCC3)c2C1 (configuration not stated) | 2 | 0.58 | . | 0.42 | 1.4 | -8
CCN1CCN(C(c2cccs2)C(C)NC(=O)c2ccco2)CC1 (configuration not stated) | -3 | -2.2 | . | -0.031 | -1.4* | -2
O=C1C(=O)N(CCCn2ccnc2)C(c2cccnc2)/C1=C(/O)c1ccc(F)cc1 (configuration not stated) | 12 | 0.12 | . | 0.8 | -0.017 | -17
CC(Sc1nnnn1-c1ccccc1)C(=O)Nc1ccc(Cl)cn1 (configuration not stated) | 12 | -0.19 | . | 0.16 | 0.29 | -5
COc1ccccc1-c1noc(-c2ccccc2C(=O)Nc2ccccc2)n1 | 14 | 0.22 | . | 0.23 | -1 | 4
SMILES | SF-1 act | M1 antagonist | mHtt clearance | M1 agonist | D1 allo mod | RORA act
Cc1ccnc2c(N3C(=O)C4C5C=CC(C5)C4C3=O)cccc12 (configuration not stated) | -4 | 0.54 | -20 | -0.47 | 1.8 | -17
CC(C)c1nc(SCc2c(F)cccc2Cl)c2c(=O)n(C)c(=O)n(C)c2n1 | -12 | -2.1 | -57 | 2.3 | -3.7* | -8
CCOC(=O)Cc1cc(=O)[nH]c(Nc2nc3ccccc3o2)n1 | 11 | 1 | 12 | 0.14 | . | 50*
O=C(c1cc(-c2ccc3c(c2)OCO3)on1)N1CCN(c2ccc(F)cc2)CC1 | 5 | -0.44 | 13 | 0.22 | 1.6 | -9
CCCn1c(=O)[nH]c(=O)c2c1nc(-c1ccc3c(c1)OCCO3)n2CCN1CCOCC1 | 2 | 0.27 | . | 0.087 | 0.56 | -12
CCSc1nnc(NC(=O)c2ccco2)s1 | 22 | 0 | -47 | -0.93 | -0.31 | 53*
CCN1CCN(c2nc(SC)nc3sc4c(c23)CC(C)(C)OC4)CC1 | -1 | -1 | . | -0.095 | 0.046 | 17
CCOc1ccc(S(=O)(=O)Nc2ccc(Cl)cn2)c(C)c1C | -2 | 0.0044 | 39 | 0.024 | -2.6* | 2
Cc1onc(-c2ccccc2Cl)c1C(=O)N1CCc2ccccc21 | -16 | -0.024 | . | 0.63 | -2.8* | -22
C=CCn1c(C)cc(C(=O)COc2ncnc3sccc23)c1C | -18 | 0.4 | 60 | -0.15 | -4.5* | -36
CCCC(=O)Nc1ccc(C(=O)n2nnc3ccccc32)cc1 | 3 | 0.16 | -8 | -1.5 | -1 | -4
N#Cc1nc(-c2ccc(F)cc2)oc1NCc1cccc2c1OCO2 | -5 | 0.085 | . | -1.7 | 0.21 | 0
Cc1occc1C(=O)Nc1ccc2c(c1)CCC2 | 75* | -0.14 | -12 | 0.87 | -2.2 | 55*
c1ccc(N2CCN(c3nc4ccccc4n4cnnc34)CC2)cc1 | . | . | -22 | . | . | .
c1ccc(OCCSc2nnc3sc4ccccc4n23)cc1 | -54 | -0.55 | 22 | -0.49 | -6* | -35
Cc1c(NC(=O)CSc2ncn[nH]2)c(=O)n(-c2ccccc2)n1C | . | . | -35 | . | . | .
CC1(C)Oc2ccc(NC(=O)C3COc4ccccc4O3)cc2O1 (configuration not stated) | 35 | -0.3 | -117 | 0.0013 | -4.3* | 43
O=c1cc(Nc2ccc3c(c2)OCCO3)[nH]c(=O)n1-c1ccc(Cl)cc1 | 40 | 0.37 | . | 0.49 | -2.1 | 50*
CSc1nc(N2CCOCC2)c2c3c(sc2n1)CCC3 | -2 | 0.097 | 1 | 0.089 | 8.5* | 8
C=CCOc1ccc(C(=O)N(Cc2ccc(N(C)C)cc2)C2CCS(=O)(=O)C2)cc1 (configuration not stated) | 1 | 0.5 | . | 1.1 | 0.87 | 14
Cc1cccc(-n2ncc3c(NCCc4ccc(S(N)(=O)=O)cc4)ncnc32)c1 | 16 | 0.093 | . | -1.6 | -6.9* | 22
Nc1nc(C2CCCN2S(=O)(=O)c2ccc(Cl)cc2)cs1 (configuration not stated) | -1 | 1.2 | -9 | -0.3 | 0.14 | 3
CC(=O)c1cccc(NC(=O)c2cc3nc(C)cc(C)n3n2)c1 | 37 | 0.083 | -8 | 0.64 | -0.65 | 6
CCOC(=O)Cn1nnnc1CN(Cc1ccccc1)Cc1cc2cc(CC)ccc2[nH]c1=O | 20 | 0.6 | . | 0.14 | 2 | 58*
N#CC1=C(N)OC2=C(C(=O)CCC2)C1c1ccncc1 (configuration not stated) | 2 | 0.16 | -32 | 0.89 | -0.14 | 8
